# Assay results taken from paper PMC5434479 (Inorganic Chemistry, 2017).
# Like-named read-outs stand apart in the source and are kept apart here.
# Tests used:
# [1] = tested on: human telomeric i-motif sequence (hTeloC); test: FRET DNA-melting assay, hTeloC; format: binding; details: pH 5.5 and pH 6.0; for interaction in preliminary screening (in words): hTeloC i-motif 0.2 μM, 50 equiv (10 μM); for stabilization of telomeric i-motif, pH 6.0 versus pH 5.5 (in words): hTeloC
# Outline: (§1)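 FAM/TAMRA-labelled oligonucleotides were annealed in 10 mM sodium cacodylate with 100 mM NaCl. Buffer was pH 5.5 and 6.0 for hTeloC and pH 7.2 for hif-1α, hTeloG and duplex. Final DNA was 0.2 μM, with compound added at 1:10 by volume. DMSO-matched DNA controls ran in each run. Melting curves were recorded by real-time PCR machine, excitation 470 nm and detection 510 nm. Mean and SD of three experiments.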
# [2] = tested on: human fetal lung fibroblast (MRC-5) cells; test: MTS antiproliferation assay, MRC-5 healthy fibroblasts; format: cell-based; details: for IC50: read-out: IC50 ± SE; for times less toxic toward healthy fibroblasts (MRC-5) than toward HL60 and MCF-7: MRC-5 versus HL60 and MCF-7
# Outline: (§2)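 Culture was at 37 °C, 5% CO2: A549 in RPMI 1640, MCF-7 and MRC-5 in DMEM, each with 10% FCS, 2 mM L-glutamine and penicillin/streptomycin. Seeding per 100 μL was 8 × 10^3 (A549, MCF-7) or 2 × 10^3 (MRC-5). Compound in DMSO was diluted 100-fold into wells (1% DMSO final), tested at several concentrations in triplicate for 72 h. MTS reagent was added for 4 h, then A490 read; IC50 calculated.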
# double-stranded DNA = test: FRET DNA-melting assay, double-stranded DNA; format: binding; details: double-stranded DNA 0.2 μM, 50 equiv (10 μM), pH 7.2
# Outline: as §1
# [3] = tested on: G-quadruplex-forming sequence from the human telomere (hTeloG); test: FRET DNA-melting assay, hTeloG; format: binding; details: hTeloG G-quadruplex 0.2 μM, 50 equiv (10 μM), pH 7.2
# Outline: as §1
# [4] = tested on: i-motif-forming sequence from the promoter region of the oncogene hif-1α; test: FRET DNA-melting assay, hif-1α i-motif; format: binding; details: hif-1α i-motif 0.2 μM, 50 equiv (10 μM), pH 7.2
# Outline: as §1
# [5] = tested on: human promyelocytic leukemia (HL60) cells; test: MTS antiproliferation assay, HL60 cells; format: cell-based; details: for cell viability: HL60, 1 μM; for cell viability / inhibition of HL60 cell proliferation (in words): 72 h; for inhibition of HL60 cell proliferation (in words): HL60, 10 μM; for IC50: read-out: IC50 ± SE
# Outline: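 HL60 cells were kept in RPMI 1640 with 10% FCS, 2 mM L-glutamine and penicillin/streptomycin at 37 °C, 5% CO2, and seeded at 3 × 10^4 per 100 μL. Compound predissolved in DMSO was diluted 100-fold into wells (1% DMSO final). Wells received 10 or 1 μM, or a concentration series, in triplicate for 72 h. MTS reagent was added for 4 h, then absorbance read at 490 nm. Screening data were averaged over three experiments; IC50 calculated.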
# [6] = tested on: human breast adenocarcinoma (MCF-7) cells; test: MTS antiproliferation assay, MCF-7 cells; format: cell-based; details: for IC50: read-out: IC50 ± SE
# Outline: as §2
# [7] = tested on: human lung adenocarcinoma epithelial (A549) cells; test: MTS antiproliferation assay, A549 cells; format: cell-based; details: for IC50: read-out: IC50 ± SE
# Outline: as §2
# A549 cells = test: Cellular uptake, gold content by ICP-MS, A549 cells; format: cell-based, human; details: A549, 10 μM, 6 h
# [8] = target: MDM2–p53 interaction (human MDM2 protein, residues 17–125) (Homo sapiens, UniProt Q00987); test: Fluorescence polarization assay of MDM2–p53 interaction; format: binding; details: for disruption of MDM2–p53 interaction in screening (in words): 100 μM
# Outline: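 Compound in DMSO was added at 1:10. Positive control was wild-type p53 peptide (15–27) at 400 μM final, negative control DMSO, each in triplicate. Plates were incubated 30 min at room temperature and read by polarisation at 490/520 nm, with total fluorescence checked. IC50 came from log(inhibitor) versus response, variable slope.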
# MCF-7 cells = test: Cellular uptake, gold content by ICP-MS, MCF-7 cells; format: cell-based, human; details: MCF-7, 1 μM, 6 h
# MDM2 = MDM2 (Homo sapiens, UniProt Q00987); test: STD NMR binding to MDM2; details: 13.5 μM MDM2, 500 μM compound, 1% DMSO-d6, 25 °C
# Outline: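 STD NMR at 800 MHz used a pseudo-2D sequence with spoil pulses. Protein was saturated by cascades of 49 ms Gaussian pulses, 1 ms apart, on-resonance at 0 ppm and off-resonance at 40 ppm. Saturation lasted 4 s for binding detection and 0.5 s for epitope mapping, 1024 scans each. Blank runs without protein were done. Epitope values were normalised to the most intense proton as 100%.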
# [9] = Reaction with glutathione monitored by 1H NMR; format: physicochemical; details: equimolar GSH (10 mM) in DMSO-d6, room temperature, 6 days
# Sequence of MDM2–p53 interaction (human MDM2 protein, residues 17–125) (Q00987 17-125): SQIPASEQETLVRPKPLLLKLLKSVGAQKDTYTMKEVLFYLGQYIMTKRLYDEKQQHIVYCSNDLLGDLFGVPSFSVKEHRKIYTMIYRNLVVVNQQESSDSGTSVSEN
# Sequence of MDM2 (Q00987 whole entry): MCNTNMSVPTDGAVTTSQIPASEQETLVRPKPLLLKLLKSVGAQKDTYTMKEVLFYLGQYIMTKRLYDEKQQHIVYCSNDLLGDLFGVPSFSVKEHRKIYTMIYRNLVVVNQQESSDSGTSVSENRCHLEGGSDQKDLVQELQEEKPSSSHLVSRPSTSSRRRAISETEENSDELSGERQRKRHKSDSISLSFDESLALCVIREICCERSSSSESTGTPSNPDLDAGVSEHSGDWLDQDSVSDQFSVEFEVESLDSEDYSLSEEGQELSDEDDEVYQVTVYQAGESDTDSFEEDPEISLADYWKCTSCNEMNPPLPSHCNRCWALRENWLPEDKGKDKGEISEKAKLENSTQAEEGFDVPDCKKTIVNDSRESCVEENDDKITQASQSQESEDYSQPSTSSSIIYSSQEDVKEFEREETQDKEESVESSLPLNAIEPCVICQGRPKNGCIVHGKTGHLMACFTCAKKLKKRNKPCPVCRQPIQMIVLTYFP
"IC50 ([5]; HL60, 72 h incubation, MTS) [µM]","IC50 ([6]; MCF-7, 72 h incubation, MTS) [µM]","IC50 ([7]; A549, 72 h incubation, MTS) [µM]",cell uptake (in words) (A549 cells),cell uptake (in words) (MCF-7 cells),Compound,interaction in preliminary screening (in words) [1],"IC50 ([2]; MRC-5, 72 h incubation, MTS) [µM]",interaction in preliminary screening (in words) [3],interaction in preliminary screening (in words) [4],cell viability [5],inhibition of HL60 cell proliferation (in words) [5],"stabilization of telomeric i-motif, pH 6.0 versus pH 5.5 (in words) [1]",disruption of MDM2–p53 interaction in screening (in words) [8],times less toxic toward healthy fibroblasts (MRC-5) than toward HL60 and MCF-7 [2],other results
0.9 ± 0.22,0.78 ± 0.11,29 ± 1.8,,,(C^N^pz^N)Au(6-thioguanine) [Compound 4],did not show any interaction,4.3 ± 0.7,did not show any interaction,did not show any interaction,60%,completely inhibited cell proliferation,,,,interaction in preliminary screening (in words) (double-stranded DNA): did not show any interaction
4.05 ± 0.43,7.9 ± 0.13,> 50,poorly taken up,poorly taken up,"[(C^N^pz^N)Au(1,3,7,9-tetramethylxanthin-8-ylidene)]BF4 [Compound 3]",good interactions,17.6 ± 1.9,good interactions,good interactions,nontoxic,completely inhibited cell proliferation,does not show any particular difference,only compounds 1 and 2 appeared to disrupt,2–4,
0.31 ± 0.15,0.56 ± 0.02,7.8 ± 1.3,much higher uptake,highest concentrations,"[(C^N^pz^N)Au(1,3-dimethylbenzimidazol-2-ylidene)]PF6 [Compound 2]",good interactions,1.4 ± 0.4,good interactions,good interactions,22%,completely inhibited cell proliferation,stabilize the telomeric i-motif structure at pH 6.0 more efficiently than at pH 5.5,appeared to disrupt the MDM2–p53 interaction,2–4,"intracellular gold concentration, times higher than that of 1 (A549 cells): ~4; intracellular gold concentration, times higher than that of 3 (A549 cells): ~11; binding to MDM2 in solution (in words) (MDM2): clearly confirmed the binding; IC50 ([8]; 10 nM HDM2 and tagged peptide, pH 7.4): 31.1 ± 1.1 µM; times more potent than 3 ([6]; MCF-7, ratio of IC50 values): up to 14; times more toxic than (benzimidazolylidene)AuCl ([6]; MCF-7, comparator value ref 44): more than 10; stability toward GSH [9]: high stability; times more toxic than cisplatin ([7]; A549, ratio of IC50 values): 4; toxicity relative to (benzimidazolylidene)AuCl ([7]; A549, comparator value ref 25b): more than twice as toxic"
,,,,,"Nc1nc2nc[nH]c2c(=S)[nH]1 [Compound 6-TG, 6-thioguanine, reference compound]",,,,,,,,,,"IC50 ([2]; Homo sapiens, MRC5, 72 h): > 50 µM; IC50 ± SE ([2]; MRC-5, 72 h incubation, MTS): nontoxic; IC50 ([5]; Homo sapiens, HL-60, 72 h): 0.98 ± 0.07 µM; IC50 ([6]; Homo sapiens, MCF7, 72 h): 0.42 ± 0.13 µM; IC50 ([7]; Homo sapiens, A549, 72 h): > 50 µM"

Compound,"IC50 ([5]; HL60, 72 h incubation, MTS) [µM]","IC50 ([6]; MCF-7, 72 h incubation, MTS) [µM]","IC50 ([7]; A549, 72 h incubation, MTS) [µM]",cell uptake (in words) (A549 cells),cell uptake (in words) (MCF-7 cells),interaction in preliminary screening (in words) [1],"IC50 ([2]; MRC-5, 72 h incubation, MTS) [µM]",interaction in preliminary screening (in words) [3],interaction in preliminary screening (in words) [4],cell viability [5],inhibition of HL60 cell proliferation (in words) [5],"stabilization of telomeric i-motif, pH 6.0 versus pH 5.5 (in words) [1]",disruption of MDM2–p53 interaction in screening (in words) [8],times less toxic toward healthy fibroblasts (MRC-5) than toward HL60 and MCF-7 [2],other results
"N.N.[Cl][Pt][Cl] [cisplatin, cis-diamminedichloroplatinum(II), reference compound]",3.7 ± 0.25,21.2 ± 3.9,33.7 ± 3.7,,,,10.7 ± 3,,,,,,,,
